High-throughput results deposited in PubChem BioAssay by several laboratories.
Runt-CBFb FRET – blocks binding of human RUNX1 Runt domain to CBFb; Cerulean-Runt/Venus-CBFb FRET ratio 530/480, 1 h; Q01196+Q13951; inhibition, % at 20 µM; actives 0.46% (n = 220,000);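 active = inhibition over about 50% at 20 µM in the single-dose screen, limit read from the data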
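System: Cerulean-labeled Runt domain protein | Quantity: 100 nM of each labeled protein | Schedule: 1 h compound exposure, room temperature | Detection: Fluorescence energy transfer, 422 nm excitation, 530/480 nm emission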
Runt-SMMHC FRET – inhibitors of human RUNX1 Runt domain binding to CBFb-SMMHC | Cerulean-Runt/Venus-CBFb-SMMHC FRET ratio 530/480, 1 h | inhibition, % at 20 µM | actives 0.74% (n = 220,000) | Q01196+Q13951;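 active = mean inhibition across duplicate retests at 20 µM reaching about 50%, limit read from the data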;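 also: inhibitors lower the FRET ratio by blocking Runt binding to CBFb-SMMHC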
Calpain2 inh – calpain II (pig) inhibition; purified calpain II, fluorogenic peptide substrate, 30 min; inhibition, % at 16 µM; actives 0.37% (n = 220,000); AID 1236;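 active = inhibition above about 50%, limit read from the data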
RanGTP-Impb inh – disruptors of Ran-importin-beta complex formation – biochemical, FRET, CFP-Ran, YFP-importin-beta, homogeneous, primary screen; inhibition, % (concentration not given with the values); cell-free CFP-Ran/YFP-importin-beta FRET ratio; actives 1.1% (n = 300,000);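 active = more than half of the replicate wells show a fall in the fluorescence ratio signal beyond about 16%, limit read from the data, passing the limit was not always enough; inconclusive = exactly half of the replicate wells pass the set limit; inactive = fewer than half of replicates pass the limit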
FAS-TE inh – inhibitors of human fatty acid synthase thioesterase domain. recombinant FAS-TE, OMFH fluorogenic substrate, fluorescence endpoint. inhibition, % at 15 µM. actives 0.67% (n = 360,000);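 active = compounds whose normalised, plate-corrected inhibition of enzyme fluorescence in the single-dose primary screen is 50% or more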
Numbers stand for hits; 0 = inactive; ? = inconclusive; - = not tested or not shown. Sampled rows, rich in hits. Any-hit rate of the full collection: about 2.1%.

SMILES	Runt-CBFb FRET	Runt-SMMHC FRET	Calpain2 inh	RanGTP-Impb inh	FAS-TE inh
CCCc1cc(=O)[nH]c(SCC(=O)Nc2cccc(S(=O)(=O)N3CCOCC3)c2)n1	-	-	-	-	0
Cn1c(=O)[nH]c(=O)c2[nH]c(CO)nc21	-	-	-	-	0
CCN1/C(=C2/SC(=S)N(NC(C)=O)C2=O)Sc2ccc(OC)cc21	-	-	-	34	0
Cc1cccn2c(=O)c3cc(C(=O)NCCc4ccccc4)sc3nc12	-	-	-	0	0
O=C(CSc1n[nH]c(=O)[nH]c1=O)N/N=C/C=C/c1ccccc1	0	0	0	0	0
COc1ccccc1CNC(=O)CN1C(=O)NC2(CCCc3ccccc32)C1=O (centres undefined)	-	-	-	-	0
CCOC(=O)N1CCC(NC(=O)c2ccc3c(c2)ncn3C2CCCC2)CC1	0	0	76.9	0	0
Cc1cccn2c(=O)c3cc(C(=O)NCCc4ccccc4)c(=N)n(Cc4ccco4)c3nc12	-	-	-	73.5	0
CC(=O)Nc1cccc(NC(=O)C2CC(=O)N(C3CCCCC3)C2)c1 (centres undefined)	-	-	-	0	0
CCCn1c(=NC(=O)c2ccc3c(c2)OCO3)c(C#N)cc2c(=O)n3cccc(C)c3nc21	125	67	-	-	-
COc1ccc(CNC(=O)CCCn2nc([N+](=O)[O-])cc2C)cc1	0	0	59.7	0	0
Cn1c(=O)c(/C=C/c2ccccc2)nc2ccccc21	0	99	0	53	0
Cc1c(Cl)c(=O)oc2cc(OC(C)C)ccc12	0	0	0	0	0
CCCCC(=O)Nc1nn(CC)c2nc3c(C)cccc3cc12	-	-	-	36.8	0
C=CCOC(=O)C(C#N)c1nc2ccccc2nc1N1CCC(C(=O)OCC)CC1 (centres undefined)	0	0	0	0	0
COc1cccc(OC)c1OCCN1CCC(C(=O)NC(c2ccc3c(c2)OCO3)c2ccccn2)CC1 (centres undefined)	-	-	-	-	0
CC(C#N)(NC(=O)CN1CCN(S(=O)(=O)c2ccccc2Cl)CC1)C1CC1 (centres undefined)	-	-	-	-	0
CCOc1cc(/C=C(\C#N)C(=O)Nc2cccc(C(=O)O)c2)cc(Br)c1OC(=O)c1ccc(OC)cc1	-	-	-	0	84
CCn1nc(NC(=O)COC)c2cc3cccc(C)c3nc21	-	-	-	43.8	0
COc1cc(/C=C/CNC[C@H]2O[C@@H](n3ccc(=O)[nH]c3=O)[C@H](O)[C@@H]2O)ccc1O	-	-	-	-	0
O=[N+]([O-])c1ccc(S(=O)(=O)Nc2ccc(S(=O)(=O)N3CCCC3)cc2)cc1	-	-	-	0	0
NC(=O)c1cc2ccc(O)cc2oc1=Nc1ccccc1	0	65	0	176	0
CCCCC(=O)Nc1nn(CCC)c2nc3ccccc3cc12	0	0	0	62.6	0
CN(CC(=O)N(C)CC(=O)Nc1c(Cl)cccc1Cl)Cc1ccccc1F	-	-	-	-	0
Cc1nn2c3c(cnc2c1-c1ccc(Cl)cc1)C(=O)CC(c1ccco1)C3 (centres undefined)	0	0	-	19.0	0
SMILES	Runt-CBFb FRET	Runt-SMMHC FRET	Calpain2 inh	RanGTP-Impb inh	FAS-TE inh
CCN(CC)c1ccc2cc(-c3nnc(-c4ccncc4)o3)c(=O)oc2c1	0	63	0	-	0
COc1ccccc1-n1c(-c2ccccc2)c[nH]c1=S	0	54	0	?	0
COc1ccc(/C=N/NC(=O)c2cc(C(C)(C)C)[nH]n2)cc1COc1ccc(F)cc1F	0	0	0	51	0
O=C1C2CCCCC2C(=O)N1c1ccc(NC2CCN(Cc3ccccc3)CC2)c([N+](=O)[O-])c1 (centres undefined)	0	0	84	0	0
Cn1c(=O)[nH]c(=O)c2c1nc(SCCN1CCCCC1)n2Cc1ccccc1	0	0	0	0	0
OC(c1cccc(Cl)c1)c1nccc2ccccc12 (centres undefined)	-	-	-	0	0
COC(=O)C1=CN(Cc2ccc(OC)c(OC)c2)C=C(C(=O)OC)C1c1ccc(F)cc1	-	-	-	18	0
O=C(CCCn1cc([N+](=O)[O-])cn1)Nc1ccc2c(c1)OCO2	-	-	-	0	0
COC(=O)COc1ccc2cc(-c3ccccc3)c(=O)oc2c1	-	-	-	?	0
N#C/C(=C\c1ccc(OCc2ccc(Br)cc2)cc1)C(=O)Nc1cccc(C(=O)O)c1	-	-	-	0	0
